Laboratory results published in ChEMBL document CHEMBL2202989, “New adamantane phenylalkylamines with σ-receptor binding affinity and anticancer activity, associated with putative antagonism of neuropathic pain” (J Med Chem, 2012).

Experiments:
PC-3 [1] = experiment: Cell cycle arrest in human PC3 cells assessed as accumulation at G2 phase at 5 uM after 24 hrs using propidium iodide staining by FACS analysis (reference value: 12 %); assay type: functional
IGROV-1 [2] = experiment: Cell cycle arrest in human IGROV1 cells assessed as accumulation at sub G1 phase at 15 uM after 24 hrs using propidium iodide staining by FACS analysis (reference value: 4 %); assay type: functional
PC-3 [3] = experiment: Induction of apoptosis in human PC3 cells assessed as total apoptotic death at 50 uM using annexin V/7-AAD by FACS analysis (reference value: 8 %); assay type: functional
Procedure, shortened: (§1)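 Cells plated 24 h before treatment, then exposed 24 h to 0.5, 5, 15 or 50 μM compound (final DMSO 0.5%); vehicle controls included. Cells scraped and stained with annexin V-FITC and 7-AAD for 15 min on ice in the dark. Flow cytometry with 488 nm excitation, 10,000 gated cells. Early apoptosis was annexin V+/7-AAD−, late was annexin V+/7-AAD+.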

IGROV-1 [4] = experiment: Cell cycle arrest in human IGROV1 cells assessed as accumulation at S phase at 5 uM after 24 hrs using propidium iodide staining by FACS analysis (reference value: 29 %); assay type: functional
PC-3 [5] = experiment: Cell cycle arrest in human PC3 cells assessed as accumulation at S phase at 50 uM after 24 hrs using propidium iodide staining by FACS analysis (reference value: 42 %); assay type: functional
BXPC-3 [6] = experiment: Cell cycle arrest in human BxPC3 cells assessed as accumulation at G2 phase at 0.5 uM after 24 hrs using propidium iodide staining by FACS analysis (reference value: 12 %); assay type: functional
Procedure, shortened: (§2)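 Cells were plated 24 h before treatment and exposed for 24 h at final 0.5, 5, 15 and 50 μM in 0.5% DMSO, against vehicle-treated controls. Cells were then trypsinised and fixed in cold ethanol for 3 h at 4 °C. They were stained in a mix of RNase (200 μg/mL) and PI (1 mg/mL) for 45 min at room temperature in the dark. Flow cytometry used 488 nm excitation and 10 000 gated cells. Phase percentages were assigned from DNA content.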

IGROV-1 [7] = experiment: Induction of apoptosis in human IGROV1 cells assessed as late apoptosis at 0.5 uM using annexin V/7-AAD by FACS analysis (reference value: 5 %); assay type: functional
IGROV-1 [8] = experiment: Cell cycle arrest in human IGROV1 cells assessed as accumulation at G1 phase at 50 uM after 24 hrs using propidium iodide staining by FACS analysis (reference value: 27 %); assay type: functional; procedure, shortened: as §2
SK-HEP1 = experiment: Growth inhibition of human SKHEP1 cells after 48 hrs by SRB assay; assay type: functional; conditions: SK-HEP1, 48 h
Procedure, shortened: (§3)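 Cells grown in RPMI 1640 with 5% heat-inactivated FCS, 2 mM L-glutamine and antibiotics, 37 °C, 5% CO2. Seeded at 3500–30000 cells/well and left 24 h before dosing. DMSO solutions added at 10-fold dilutions from 100 to 0.01 μM for 48 h. Cells TCA-fixed and SRB-stained, absorbance read at 540 nm; GI50 derived against the time-zero plate.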

IGROV-1 [9] = experiment: Cell cycle arrest in human IGROV1 cells assessed as accumulation at sub G1 phase at 0.5 uM after 24 hrs using propidium iodide staining by FACS analysis (reference value: 4 %); assay type: functional
IGROV-1 [10] = experiment: Cell cycle arrest in human IGROV1 cells assessed as accumulation at G2 phase at 15 uM after 24 hrs using propidium iodide staining by FACS analysis (reference value: 19 %); assay type: functional
PC-3 [11] = experiment: Induction of apoptosis in human PC3 cells assessed as healthy cells at 15 uM using annexin V/7-AAD by FACS analysis (reference value: 91 %); assay type: functional
BXPC-3 [12] = experiment: Cell cycle arrest in human BxPC3 cells assessed as accumulation at G1 phase at 50 uM after 24 hrs using propidium iodide staining by FACS analysis (reference value: 41 %); assay type: functional; procedure, shortened: as §2
IGROV-1 [13] = experiment: Induction of apoptosis in human IGROV1 cells assessed as early apoptosis at 0.5 uM using annexin V/7-AAD by FACS analysis (reference value: 9 %); assay type: functional
PC-3 [14] = experiment: Cell cycle arrest in human PC3 cells assessed as accumulation at G2 phase at 50 uM after 24 hrs using propidium iodide staining by FACS analysis (reference value: 12 %); assay type: functional
IGROV-1 [15] = experiment: Cell cycle arrest in human IGROV1 cells assessed as accumulation at >G2/M phase at 0.5 uM after 24 hrs using propidium iodide staining by FACS analysis (reference value: 21 %); assay type: functional; procedure, shortened: as §2
IGROV-1 [16] = experiment: Induction of apoptosis in human IGROV1 cells assessed as cleaved caspase3 containing cells at 0.5 uM by antibody-based FACS analysis (reference value: 3.9 %); assay type: functional
Mus musculus = experiment: Toxicity in CD1 mouse assessed as mortality at 40 to 55 mg/kg, ip for 2 to 3 weeks; assay type: organism-based; parameters: route intraperitoneal; conditions: in vivo
Procedure, shortened: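 CD-1 (male and female) and SCID mice dosed ip at 40−55 mg/kg in 5% Tween 80 for chronic 2−3 week regimens. Deaths and body weight loss compared with vehicle (Tween 80 or Cremophor) and reference-drug groups. Weight loss, neurological, behavioral and dietary changes recorded as toxicity signs.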

[17] = Growth inhibition of human MSC cells after 48 hrs by SRB assay; assay type: cell-based; procedure, shortened: as §3
BXPC-3 [18] = experiment: Antitumor activity against human BxPC3 cells xenografted in SCID mouse assessed as tumor growth inhibition at 50 mg/kg, ip administered 3 consecutives days per week for one cycle relative to control; assay type: functional; conditions: BXPC-3, ip, route intraperitoneal, read-out: TGI
IGROV-1 [19] = experiment: Induction of apoptosis in human IGROV1 cells assessed as total apoptotic death at 15 uM using annexin V/7-AAD by FACS analysis (reference value: 13 %); assay type: functional; procedure, shortened: as §1
OVCAR-5 = experiment: Antitumor activity against human OVCAR5 cells xenografted in SCID mouse assessed as axillary metastasis at 55 mg/kg, ip administered 5 consecutive days in a week for two cycles measured after 2 cycles relative to control; assay type: functional; conditions: OVCAR-5, ip, route intraperitoneal, read-out: TGI
Procedure, shortened: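 SCID mice carried OVCAR5 xenografts (10^6 cells per inoculum), 16 mice (32 tumors) per group, with ip dosing in 5% Tween 80 from a tumor volume of about 100 mm3. Caliper volume was measured twice weekly and %ΔT/ΔC derived. At termination, primary tumors were weighed and secondary metastases were scored at axillary and bone sites (n = 7−8). Two-tailed t test.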

BXPC-3 [20] = experiment: Cell cycle arrest in human BxPC3 cells assessed as accumulation at G1 phase at 5 uM after 24 hrs using propidium iodide staining by FACS analysis (reference value: 41 %); assay type: functional; procedure, shortened: as §2
BXPC-3 [21] = experiment: Cell cycle arrest in human BxPC3 cells assessed as accumulation at G2 phase at 50 uM after 24 hrs using propidium iodide staining by FACS analysis (reference value: 12 %); assay type: functional; procedure, shortened: as §2
PC-3 [22] = experiment: Cell cycle arrest in human PC3 cells assessed as accumulation at G1 phase at 50 uM after 24 hrs using propidium iodide staining by FACS analysis (reference value: 36 %); assay type: functional
IGROV-1 [23] = experiment: Cell cycle arrest in human IGROV1 cells assessed as accumulation at >G2/M phase at 15 uM after 24 hrs using propidium iodide staining by FACS analysis (reference value: 21 %); assay type: functional; procedure, shortened: as §2

Work on `CN1CCN(CCCc2ccc(C(c3ccccc3)C34CC5CC(CC(C5)C3)C4)cc2)CC1` (stereo not drawn) yielded an Activity (PC-3 [1]) of 10%, an Activity (IGROV-1 [2]) of 12% and an Activity (PC-3 [3]) of 23%. It also gave an Activity (IGROV-1 [4]) of 27%, an Activity (PC-3 [5]) of 31% and an Activity (BXPC-3 [6]) of 11%. For the same compound, the Activity (IGROV-1 [7]) was 3%, the Activity (IGROV-1 [8]) was 30% and the GI50 (SK-HEP1) was 3.49 µM. The TGI (SK-HEP1) was 6.37 µM, the CC50 (SK-HEP1; read-out: LC50 (the source's name)) was 0.00924 µM and the Activity (IGROV-1 [9]) was 4%. For the same compound, the Activity (IGROV-1 [10]) was 27%, the Activity (PC-3 [11]) was 71% and the Activity (BXPC-3 [12]) was 31%. It also gave an Activity (IGROV-1 [13]) of 8%, an Activity (PC-3 [14]) of 11% and an Activity (IGROV-1 [15]) of 20%. For the same compound, the Activity (IGROV-1 [16]) was 4.2%, the Activity (Mus musculus) was “Non-toxic” and the TGI [17] was 30.9 µM. It also gave an inhibition in vivo at 50 mg/kg (BXPC-3 [18]) of 41.6%, an Activity (IGROV-1 [19]) of 57% and an inhibition in vivo at 55 mg/kg (OVCAR-5) of 25%. For the same compound, the Activity (BXPC-3 [20]) was 53%, the Activity (BXPC-3 [21]) was 9% and the Activity (PC-3 [22]) was 29%. It also gave an Activity (IGROV-1 [23]) of 17%.
